Experimental data published in PubChem BioAssay AID1019 (Sanford-Burnham Center for Chemical Genomics, 2008).
Hit rate of the full screen: of about 190,000 compounds, fewer than 10 were called active.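 The calls were made as follows: active = over 50% inhibition of intestinal alkaline phosphatase at 20 µM in the single-dose screen; inactive = the rest.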 Not all results are given here.

test system: alkaline phosphatase, intestinal [Bos taurus]; test: IAP enzyme activity blockers – biochemical, bovine IAP, CDP-star luminescence, selectivity assay for TNAP inhibitor project, primary screen (AID 1019); details: purified bovine IAP, 30 min, at 20 µM, active compounds read high
Summary of the method: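 System: Purified bovine intestinal alkaline phosphatase (IAP) enzyme | Input: IAP diluted 1/65,000,000 in the well | Also added: CDP-star chemiluminescent phosphatase substrate, 30 µM final | Dosing: 20 µM single dose | Times: Enzyme reaction for 30 min at room temperature | Detection: Luminescence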

inhibition, inactive:
COc1ccc(/C=C(\C#N)C(=O)ONC2=NCCCCC2)cc1 -2%
Cc1ncoc1C(=O)N1CCCC(C(=O)c2ccc3c4c(cccc24)CC3)C1 (stereo not given) 8.3%
COC(=O)c1nc(NC(=O)c2ccc(F)cc2)n[nH]1 8.8%
CC1(C)CC(=O)c2cnc3nc4ccccc4n3c2C1 7.1%
CCOc1c(CNCc2ccc(C(=O)O)cc2)cccc1OC -5.7%
Cc1cc(C(C)(C)C)cc(S(=O)(=O)Nc2ccc(C(=O)O)cc2)c1C -15.7%
Cc1c(NC(=O)CSc2nnnn2-c2ccc(C(=O)O)cc2)c(=O)n(-c2ccccc2)n1C 6%
CC(C)(C)c1cnnn1-c1ccc([N+](=O)[O-])cc1 3.1%
CCCCCCCCCOC1OC(CO)C(O)C(O)C1NC(C)=O (stereo not given) -0.5%
COc1ccc(CCNC(=O)CN(c2ccccc2)S(C)(=O)=O)cc1 -4%
CCCc1nc2c([nH]1)C(c1cccnc1)C(C#N)=C(N)O2 (stereo not given) 8.5%
CC(OC(=O)CCc1nc(=O)c2ccccc2n1C)C(=O)NCc1ccc2c(c1)OCO2 (stereo not given) -9.4%
O=c1[nH]c(=S)[nH]c2[nH]c(=S)[nH]c12 18.7%
CC(C)N(Cc1nc(-c2ccc3c(c2)OCO3)no1)CC1CCC(=O)N1 (stereo not given) 2.1%
O=C(NC1CC1)c1ccc(-c2ccccc2)cc1 -4.4%
O=C(O)CSCC(=O)Nc1ccc(C(F)(F)F)cc1 3.8%
COc1cc(OC)cc(C(=O)NCC(=O)OCc2csc(-c3ccccc3)n2)c1 1.4%
CNc1nccc(-c2ccc(Cl)cc2)c1C#N -1.9%
O=C(c1ccc(C(F)(F)F)cc1)C1CCCN(C(=O)c2csnn2)C1 (stereo not given) 9.5%
CN1C(=O)/C(=C/c2ccco2)SC1=Nc1cccc(C(=O)O)c1 -5.3%
COC(=O)CCC(=O)N1CCCC(CO)(Cc2ccccc2)C1 (stereo not given) 6.2%
CCN(CC)CCN(C(=O)c1cccc([N+](=O)[O-])c1)c1nc2ccc(OC)cc2s1 4.9%
O=C(Nc1ccc([N+](=O)[O-])cc1)C1(c2ccccc2)CCOCC1 9.9%
Cc1noc(C)c1COc1cccc(C(=O)Nc2cccnc2)c1 -7.5%
CC(C)CCNC(=O)c1cccnc1Sc1ccccc1 -6.1%
Brc1ccc(C2CC(c3ccccc3)=Nc3ccccc3N2)cc1 (stereo not given) 7.5%
Cc1ccc(C)c(Cn2nnc3c(=O)[nH]c(C(=O)Nc4ccc(F)cc4)nc32)c1 2.7%
COc1ccccc1CN(C)C(=O)C1(c2ccc(Cl)cc2)CC1 11.2%
COCCNC(=S)Nc1cc(S(=O)(=O)N2CCOCC2)ccc1N1CCCCC1 -0.2%
COc1ccc(S(=O)(=O)N2CCN(C(=O)c3cc(C)oc3C)CC2)cc1 4.3%
Cc1ccc(NC(=O)c2oc3ccccc3c2C)c([N+](=O)[O-])c1 21.2%
Clc1ccc(-c2cc(C3CCNCC3)[nH]n2)c(Cl)c1 1%
COc1cccc(NC(=O)C(Sc2nnnn2C)c2ccccc2)c1 (stereo not given) -2.3%
CCC1SC(CC)C(=O)N(CC(=O)NC2CCCCC2)C1=O (stereo not given) 11.7%
O=C(CCc1[nH]c2ccccc2c1Sc1ccccc1)N(CCO)CCO 14.8%
Cc1ccc(S(=O)(=O)N(Cc2ccc(Cl)cc2)c2ccccc2C(=O)NCc2cccnc2)cc1 15.3%
O=C(C/C(=N\NC(=O)c1ccccc1Br)C(F)(F)F)c1cccs1 5.9%
Cc1ccc(C(=O)N2CCN(S(=O)(=O)N3CCOCC3)CC2)cc1 9%
CCc1cccc(C)c1NC(=O)COC(=O)Cc1ccsc1 -0.9%
O=C(CSc1nncs1)NC1CCCc2ccccc21 (stereo not given) -2.1%
Cc1ccc2nc(C)cc(N/N=C/c3ccc(F)cc3)c2c1 0.2%
O=C(COC(=O)Cn1cnc2ccccc2c1=O)NCC12CC3CC(CC(C3)C1)C2 12.5%
O=C1CCC(CCC(=O)N2CCCC(C(=O)c3ccc(Cl)cc3)C2)=NN1 (stereo not given) -3%
CCC(C)CN1CCC(CO)(Cc2ccccc2Cl)CC1 (stereo not given) -18.6%
COc1ccc(N2C(=O)C(Cc3ccccc3)NC2=S)cc1 (stereo not given) -2.9%
COc1ccc(-n2cnnc2SCC(=O)Nc2cccc([N+](=O)[O-])c2)cc1 8.1%
Cc1nc2scc(-c3cccs3)c2c(=O)n1N -37.2%
CCN(CC(=O)Nc1ccc(Cl)c(S(=O)(=O)N(C)C)c1)Cc1nc2ccccc2c(=O)[nH]1 -108%
COc1cc(C(=O)Nc2cc(C(F)(F)F)ccc2-n2cncn2)cc(OC)c1OC -1.7%
NS(=O)(=O)c1ccc(CCNC(=O)c2ccc(Cl)cc2[N+](=O)[O-])cc1 -14.5%
Cc1nc2ccccn2c1C(=O)NN=C1CCN(C)CC1 -6.8%
CC(=O)NNC1=Nc2ccccc2N(C)C(C)C1 (stereo not given) 26.5%
Clc1ccc(N/N=C/c2cccs2)nn1 -1.4%
Cc1cccc(CSc2ccc(-c3cccs3)nn2)c1 14.5%
COC(=O)c1c(NC(=O)c2c(Cl)cnn2C)sc(C)c1C 0.9%
O=C(NCc1cccs1)c1cc(-c2ccccn2)nc2ccc(Br)cc12 -9.8%
CC1CCN(C(=O)c2ccc(S(=O)(=O)Cc3cc(F)ccc3F)c([N+](=O)[O-])c2)CC1 18.6%
COc1ccc(CCN=C2SCC(=O)N2Cc2ccccc2)cc1OC 3.1%
COc1ccc(C(=O)NNC(=O)c2cc(C)[nH]n2)cc1 -38.6%
CCN(CC)CCN(C(=O)c1ccc(N2C(=O)CCC2=O)cc1)c1nc2cc3c(cc2s1)OCO3 -11.6%
CC(=O)Nc1ccc(C(=O)OCC(=O)Nc2ccc([N+](=O)[O-])cc2C(F)(F)F)cc1 34.7%
Cn1cc(CN2CCCCC2c2ccccn2)c(-c2ccc3c(c2)OCCO3)n1 (stereo not given) 6.3%
COc1ccc(C(=O)Nc2ccc(N3CCC(C)CC3)cc2)cc1Br -10.7%
O=C(CSc1ccccc1)Nc1cc(Cl)ccc1Oc1ccccc1 6.2%
N/C(Cc1ccc([N+](=O)[O-])cc1)=N\OC(=O)C1CCCCC1 -0.5%
CCCCS(=O)c1snnc1C (stereo not given) -11.4%
C[C@@H]1NC(=O)c2cc([N+](=O)[O-])cc(F)c2NCCC[C@@H](C(N)=O)NC(=O)[C@H](CC(N)=O)NC1=O 38.7%
CCN(CC)C(=O)Oc1ccc(OC(=O)N(CC)CC)cc1 -10.3%
CC(=O)NCC(=O)N(Cc1ccco1)C1(C(=O)NC2CCCC2)CCCCC1 3.8%
CCOC(=O)c1c(CN(C)C)n(-c2ccccc2)c2cc(Br)c(O)cc12 -6.7%
CC(C)C(=O)Nc1ccc2oc(=O)ccc2c1 7%
CCOC(=O)/C(C#N)=C/c1ccc(N2CCCCC2)cc1 11.8%
CC(C)(c1ccccc1)c1ccc(OCCN)cc1 14.7%
COC(=O)Cc1ccc(NC(=S)NCc2ccco2)cc1 4%
COc1ccc(/C=N/N=C2/C(=O)Nc3ccccc32)cc1O 5%
COc1cc(NS(=O)(=O)c2ccc(NC(=O)CN3C(=O)c4ccccc4C3=O)cc2)ncn1 3.8%
CN(C)CCN=c1cc(-c2ccccc2)oc2ccc(Cl)cc12 -8.9%
CC(C)(C)NC(=O)c1ccc(Cn2cc(C(F)(F)F)ccc2=O)cc1 4.3%
Oc1ccc(N2CCN(C(=S)NCc3ccccc3)CC2)cc1 6.1%
CCCCN(CC)CCCNC(=O)c1ccc(CSc2nc3ccncc3[nH]2)cc1 -24%
O=C(CCc1ccccc1)Nc1nn[nH]n1 5.5%
CC1CCCN(CC(O)COc2ccc3c(c2)OCO3)C1 (stereo not given) 3.1%
Cc1ccccc1C1CC(c2cccs2)=NN1S(C)(=O)=O (stereo not given) 18.1%
CCN(c1ccccc1)S(=O)(=O)c1ccc2[nH]c(=O)[nH]c2c1 3.4%
O=S(=O)(NCCc1ccc(F)cc1)c1cccc2cccnc12 10.8%
COc1cc(/C=C/C(=O)OCC(=O)N2CCOCC2)ccc1OCC#N -7.3%
O=C(Cn1cnc2ccccc21)N/N=C/c1ccco1 -22.7%
CC1CC(C)CN(CCC(=O)Nc2ccc3c(c2)CCC3)C1 (stereo not given) -14.7%
O=C(COC(=O)/C=C/c1ccc(S(=O)(=O)N2CCCCCC2)cc1)NCc1ccccc1Cl 14.5%
CCCNC(=O)NC(=O)COC(=O)CC(NC(N)=O)c1ccc(Cl)cc1 (stereo not given) 7.6%
Cc1c(C=O)c2ccccc2n1CC(=O)O -6.7%
CCn1nc(C)c(CN2CCN(Cc3ccc(OC)c(C)c3C)C(CCO)C2)c1C (stereo not given) -4.7%
COc1ccc(C2CC(c3cccs3)Nc3nnnn32)cc1 (stereo not given) 16.6%
CCN(CC)C(=O)N(CC)Cc1ccccc1 -1.7%
Cc1ccc(Nc2c(F)c(F)c(F)c(F)c2C(=O)O)c(C)c1 1.3%
C=CCN(c1ccc(Cl)cc1)S(=O)(=O)c1cccc(C(=O)OCC(=O)N(C)C)c1 -6.8%
Cn1cc(-c2ccccc2)cc(C#N)c1=O -3.4%
CC(C)(C)n1ncc2c(=O)n(Cc3ccc(Cl)cc3)cnc21 -1.6%
CCCCCCCNc1nc(Cl)nc(NCCO)n1 -10.7%
CCOC(=O)C1(Cc2ccccc2C(F)(F)F)CCN(C(=O)c2cc(C)n(C)n2)CC1 -5.4%
CCN(CC)CCNc1nc(-c2ccc(OC(F)F)cc2)c(C)s1 -8.2%
O=C(Nc1cccc(F)c1)c1coc(=O)c(Br)c1 13.2%
COC(=O)c1ccc(C(=O)OC)c(NC(=S)N2CCN(c3ccc(F)cc3)CC2)c1 -5.9%
CC(NC(=O)CCC(=O)N1CCN(S(=O)(=O)c2ccc(Cl)cc2)CC1)c1ccccc1 (stereo not given) -56.8%
COc1cc(C(=S)NC2CCCCC2)ccc1O 5.4%
CCOc1ccc(NC(=S)NC(=O)/C=C/c2ccc(OC)cc2)c([N+](=O)[O-])c1 -34%
C=CCO/N=C/C1=C(O)C(C(=O)OC)C(C)(C)CC1=O (stereo not given) -21.8%
CC(NC(=O)CC1SC(N)=NC1=O)c1ccccc1 (stereo not given) -8.1%
C/C(=N\NC(=O)c1ccc(CSc2nc(C)cc(C)n2)cc1)C1CCCCC1 -2.1%
COc1ccc(OC)c(CNC(=O)c2cc(=O)[nH]c3ccc(S(=O)(=O)N4CCCC4)cc23)c1 9.9%
Cc1cccc(NC(=O)c2nnn(-c3cccc(C(F)(F)F)c3)c2N)c1 6.8%
CCOC(=O)N1CCN(C(=O)C2CCN(Cc3ccc(OC)cc3OC)CC2)CC1 3.5%
O=C(NCCc1ccccc1)C1CCN(S(=O)(=O)c2ccc(Br)s2)CC1 2.9%
CSc1nc2c(c(=O)[nH]1)C(c1cccc(Cl)c1Cl)CC(=O)N2 (stereo not given) -12.6%
Cc1ccc(CCC(=O)Nc2ncc(Cc3cc(Cl)ccc3Cl)s2)o1 5.3%
